The test system of series [1] is streptozotocin-induced diabetic Wistar rats. The series can be described thus: antidiabetic activity: blood glucose in STZ-induced diabetes. The format is in vivo, Wistar albino rats. The gist of the method: (§1)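 Male Wistar albino rats (170–200 g, 8–10 weeks), fasted overnight, given STZ 50 mg/kg i.p. in 0.1 M citrate buffer, then 10% glucose for 3 days. Tail-vein glucose by glucometer at 72 h; >250 mg/dL counted as diabetic. Body weight and blood glucose on days 1, 7, 14, 21 and 28. Means ± SEM, one-way ANOVA with Dunnett's test.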

Series [2] has the same test system. As to the kind of experiment: serum profile. The format is in vivo, Wistar albino rats. The conditions noted are these: STZ-diabetic rats; for (ALP) IU / (SGOT) IU / (SGPT) IU: serum. The gist of the method: (§2)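 STZ-diabetic Wistar rats (n = 8 per group) received test compound at 10 or 20 mg/kg p.o., or glibenclamide 500 μg/kg p.o., once daily for 28 days; controls received vehicle. On day 28, rats were anesthetised with pentobarbital sodium (35 mg/kg) and blood was drawn by cardiac puncture. Serum ALP, SGPT, SGOT, LDL, HDL, TG, total cholesterol, creatinine and insulin were measured. Means ± SEM, one-way ANOVA with Dunnett's test.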

Series [3] relates to overnight fasted normal rats. As to the kind of experiment: oral glucose tolerance test. The format is in vivo, Wistar albino rats. The conditions noted are these: OGTT, glucose 3 g/kg oral.
For series [4], the target named is α-glucosidase (Saccharomyces cerevisiae, UniProt P53341). The series can be described thus: α-glucosidase inhibitory activity. The format is biochemical. Particulars: read-out: glucosidase inhibition IC50 ± SEM; mean ± SEM.
Chain of α-glucosidase (P53341 whole entry): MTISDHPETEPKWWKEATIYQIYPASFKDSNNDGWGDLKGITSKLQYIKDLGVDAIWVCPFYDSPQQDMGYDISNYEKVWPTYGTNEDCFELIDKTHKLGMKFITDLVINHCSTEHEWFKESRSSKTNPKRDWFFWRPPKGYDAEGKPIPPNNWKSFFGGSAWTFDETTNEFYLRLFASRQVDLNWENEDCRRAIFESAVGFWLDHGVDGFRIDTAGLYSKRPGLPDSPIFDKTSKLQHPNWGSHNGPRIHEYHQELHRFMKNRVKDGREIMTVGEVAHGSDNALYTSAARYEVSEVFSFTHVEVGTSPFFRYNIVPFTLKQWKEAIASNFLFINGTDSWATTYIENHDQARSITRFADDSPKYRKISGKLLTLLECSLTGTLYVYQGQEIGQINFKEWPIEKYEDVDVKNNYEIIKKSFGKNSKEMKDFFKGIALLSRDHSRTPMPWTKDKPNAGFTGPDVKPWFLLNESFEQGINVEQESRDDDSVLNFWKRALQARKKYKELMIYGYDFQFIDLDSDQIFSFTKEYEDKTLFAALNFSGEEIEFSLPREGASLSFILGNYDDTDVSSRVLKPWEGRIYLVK
Series [5] is described as follows: body weight of STZ-induced diabetic rats. The format is in vivo, Wistar albino rats. Particulars: for body weight, day 1: day 1, in g (unit assumed); for body weight, day 7: day 7, in g (unit assumed); for body weight, day 14: day 14, in g (unit assumed); for body weight, day 21: day 21, in g (unit assumed); for body weight, day 28: day 28, in g (unit assumed). The procedure, abridged:
as §1

The subject of series [6] is Balb/C mice. The series can be described thus: acute toxicity study in mice. The format is in vivo. The procedure, abridged:
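Two-phase modified Lorke protocol in Balb/C mice (20–25 g), four per group. Phase 1: control given Tween-80 (2%); other groups received oral test compound at 100, 500 or 1000 mg/kg. Phase 2: oral doses of 1250, 1500 and 2000 mg/kg. Animals observed for the first 24 h, then daily for 2 weeks for diarrhea, convulsions, lethargy, sleeping, salivation and tremors, with mortality monitored.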

For series [7], the system named is streptozotocin-induced diabetic Wistar rats. As to the kind of experiment: lipid profile in streptozotocin-induced diabetes. The format is in vivo, Wistar albino rats. The conditions noted are these: STZ-diabetic rats; 0.5 mg/kg for 28 days. The gist of the method:
as §2

Regarding “4-(4-(p-Tolyl)-2,3-dihydrobenzo[b][1,5]thiazepin-2-yl)benzoic acid [7B]”, in series [1] (10 mg/kg p.o. once daily), the “blood glucose level, day 1” value is 377.08 ± 5.01 mg/dL; the “blood glucose level, day 7” value is recorded as 290.20 ± 4.93 mg/dL; the “blood glucose level, day 14” value was found to be 215.76 ± 5.03 mg/dL; the “blood glucose level, day 21” value is 153.19 ± 4.66 mg/dL. Moreover, in series [1] (10 mg/kg p.o. once daily, day 28), the “blood glucose level, day 28” value turned out to be 136.51 ± 5.19 mg/dL. Also, in series [1] (20 mg/kg p.o. once daily), the “blood glucose level, day 1” value is recorded as 374.21 ± 4.12 mg/dL; the “blood glucose level, day 7” value is listed as 238.39 ± 5.11 mg/dL; the “blood glucose level, day 14” value came to 171.44 ± 4.98 mg/dL; the “blood glucose level, day 21” value came to 134.20 ± 5.03 mg/dL. Also, the “blood glucose level, day 28” value in series [1] (20 mg/kg p.o. once daily, day 28, 20 mg/kg) is 112.97 ± 4.56 mg/dL. In series [2] (10 mg/kg for 28 days), this compound yielded an insulin level of 0.621 ± 0.37 ng/mL. Moreover, in series [2] (10 mg/kg for 28 days, 10 mg/kg), the serum creatinine was determined as 0.85 ± 0.37 mg/dL, the “(ALP) IU” value was 217.14 ± 4.61 IU, the “(SGOT) IU” value amounted to 26.71 ± 1.91 IU and the “(SGPT) IU” value turned out to be 27.07 ± 2.77 IU. The insulin level in series [2] (20 mg/kg for 28 days) is listed as 0.639 ± 0.29 ng/mL. In series [2] (20 mg/kg for 28 days, 20 mg/kg), the serum creatinine was determined as 0.79 ± 0.31 mg/dL, the “(ALP) IU” value stood at 209.01 ± 4.29 IU, the “(SGOT) IU” value was determined as 23.08 ± 2.11 IU and the “(SGPT) IU” value is reported as 23.91 ± 2.21 IU. In series [3] (dose 10 mg/kg), the “blood glucose level, 0 min” value turned out to be 104.01 ± 4.97 mg/dL; the “blood glucose level, 30 min” value came out at 120.71 ± 5.01 mg/dL; the “blood glucose level, 60 min” value was 120.90 ± 4.54 mg/dL; the “blood glucose level, 90 min” value is 116.52 ± 4.11 mg/dL. Moreover, the “blood glucose level, 120 min” value in series [3] (dose 10 mg/kg) is recorded as 109.25 ± 4.91 mg/dL. In addition, in series [3] (dose 20 mg/kg), the “blood glucose level, 0 min” value was 103.88 ± 4.04 mg/dL; the “blood glucose level, 30 min” value came out at 117.41 ± 4.70 mg/dL; the “blood glucose level, 60 min” value amounted to 114.22 ± 4.97 mg/dL; the “blood glucose level, 90 min” value came out at 117.01 ± 4.66 mg/dL. Besides, the “blood glucose level, 120 min” value in series [3] (dose 20 mg/kg) is on record as 108.91 ± 4.87 mg/dL. Moreover, the IC50 in series [4] was 3.96 ± 0.42 µM. Besides, in series [5] (10 mg/kg), the “body weight, day 1” value is 191.1 ± 4.07; the “body weight, day 7” value stood at 188.2 ± 4.57; the “body weight, day 14” value stood at 185.6 ± 4.90; the “body weight, day 21” value was 184.1 ± 4.71. Moreover, the “body weight, day 28” value in series [5] (10 mg/kg) is 183.7 ± 4.32. In addition, in series [5] (20 mg/kg), the “body weight, day 1” value came to 188.9 ± 4.67; the “body weight, day 7” value was determined as 190.8 ± 4.21; the “body weight, day 14” value amounted to 188.1 ± 4.62; the “body weight, day 21” value is reported as 185.2 ± 3.91. Moreover, in series [5] (20 mg/kg), the “body weight, day 28” value turned out to be 186.1 ± 4.58. Besides, the mortality result in series [6] (maximum oral dose of 2000 mg/kg (b.w.)) was “no mortality”. Moreover, the “toxic effects (diarrhea, convulsions, lethargy, sleeping, salivation, tremor)” value in series [6] (oral up to 2000 mg/kg, observed daily for 2 weeks) is “no toxic effects”.
Turning to “2-(4-Butoxy-3-methoxyphenyl)-4-(p-tolyl)-2,3-dihydrobenzo[b][1,5]thiazepine [9B]”, the IC50 in series [4] amounted to 8.56 ± 0.59 µM.
On the same count and under the same terms, the result for “2-(4-Ethoxyphenyl)-4-(p-tolyl)-2,3-dihydrobenzo[b][1,5]thiazepine [8B]” reads 9.44 ± 0.83 µM.
Still for that read-out and setting: the result for “2-(3-Methoxy-4-propoxyphenyl)-4-(p-tolyl)-2,3-dihydrobenzo[b][1,5]thiazepine [5B]” reads 6.28 ± 0.71 µM.
For `COc1ccc(Cl)cc1C(=O)NCCc1ccc(S(=O)(=O)NC(=O)NC2CCCCC2)cc1` [glibenclamide, reference compound], in series [7], the HDL was 65.90 ± 2.71 mg/dL, the LDL was found to be 96.12 ± 4.31 mg/dL, the TG was 105.43 ± 4.31 mg/dL and the “total CH” value was determined as 122.09 ± 4.89 mg/dL. In series [1] (0.5 mg/kg p.o.), the “blood glucose level, day 1” value turned out to be 352.28 ± 4.11 mg/dL; the “blood glucose level, day 7” value worked out at 231.12 ± 4.29 mg/dL; the “blood glucose level, day 14” value is given as 151.43 ± 4.09 mg/dL; the “blood glucose level, day 21” value worked out at 118.87 ± 4.03 mg/dL. Besides, the “blood glucose level, day 28” value in series [1] (0.5 mg/kg p.o., day 28) stood at 101.68 ± 4.19 mg/dL. In addition, in series [2] (0.5 mg/kg for 28 days), the insulin level amounted to 0.754 ± 0.33 ng/mL, the serum creatinine is 0.57 ± 0.23 mg/dL, the “(ALP) IU” value came to 185.32 ± 5.71 IU and the “(SGOT) IU” value worked out at 20.68 ± 2.01 IU. Further, the “(SGPT) IU” value in series [2] (0.5 mg/kg for 28 days) is recorded as 19.63 ± 2.11 IU. Further, in series [3] (dose 0.5 mg/kg), the “blood glucose level, 0 min” value stood at 102.03 ± 4.22 mg/dL; the “blood glucose level, 30 min” value worked out at 103.92 ± 5.01 mg/dL; the “blood glucose level, 60 min” value amounted to 108.71 ± 4.21 mg/dL; the “blood glucose level, 90 min” value worked out at 101.86 ± 4.21 mg/dL. Moreover, the “blood glucose level, 120 min” value in series [3] (dose 0.5 mg/kg) is recorded as 104.12 ± 4.67 mg/dL. Further, in series [5] (0.5 mg/kg), the “body weight, day 1” value came out at 187.4 ± 4.57; the “body weight, day 7” value is on record as 190.2 ± 3.98; the “body weight, day 14” value is 177.1 ± 4.21; the “body weight, day 21” value is recorded as 183.7 ± 4.33. For the same compound, the “body weight, day 28” value in series [5] (0.5 mg/kg) was found to be 185.1 ± 4.48.

What is called IC50 is the concentration that inhibits the measured activity by half.

The record behind these values is article PMC9435035 (ACS Omega, 2022).
